From PubChem BioAssay
STAT3 act = increases IL-6 driven STAT3 reporter signal. U3A cells, IL-6 STAT3-luciferase reporter, luminescence; 100% = signal with IL-6 EC80 alone. 190,000 compounds, 0.91% hits. activation (% of control), % at 5.6 µM. AID 871;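 active = activation above the screen-wide mean of compound activation plus 3 SD, cut at about 130% in these data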
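Detection: reporter luminescence signal / Assay system: STAT1-lacking human U3A cells, STAT3 luciferase reporter / Incubation: compound pre-incubation 1 h before IL-6, then 6 h stimulation at 37 °C / Control set: IL-6-only high control / Read-out: % activation relative to IL-6 control / Probe or stimulus: Interleukin-6, 33 ng/mL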
STAT1 blocker = reduces IFN-gamma driven STAT1 reporter signal. NIH 3T3 STAT1-luciferase reporter, luminescence. inhibition, % at 5.5 µM. 200,000 compounds, 0.35% hits;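 active = inhibition above a set limit, the mean inhibition across all tested compounds plus 3 SD, cut at about 34% in these data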
APP 5'UTR act = activates APP 5'UTR luciferase reporter; SH-SY5Y APP 5'UTR luciferase reporter, luminescence; zero percent = DMSO vehicle wells; activation, % at 2 µM; 190,000 compounds, 1% hits; AID 1276;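 active = activation above a set limit, based on mean plus 3 SD of controls, cut at about 140% in these data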
STAT3 inh = reduces IL-6 driven STAT3 reporter signal | U3A cells, IL-6 STAT3-luciferase reporter, luminescence; host cell line lacks STAT1 | inhibition, % at 5.5 µM | 190,000 compounds, 0.89% hits | AID 862;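 active = inhibition above the mean inhibition across all screened compounds plus 3 SD, cut at about 44% in these data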
STAT1 act = STAT1 signaling activation | NIH 3T3 STAT1-luciferase reporter, IFN-gamma, luminescence; 100% = IFN-gamma alone, no compound | activation (% of control), % at 5.5 µM | 200,000 compounds, 2.6% hits;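 active = activation above the screen-wide mean activation plus 3 SD, cut at about 130% in these data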
NF-kB expr up = NF-kB expression increase, human neuronal cells | NF-kB reporter expression; active compounds read high | fold change at 12.5 µM | 190,000 compounds, 1.6% hits | AID 1239; in the data active = fold change above about 3.3
A number is an active result; . = inactive; / = no result shown. Hits are enriched below; roughly 4.9% of the tested compounds scored in any of these assays.

SMILES | STAT3 act | STAT1 blocker | APP 5'UTR act | STAT3 inh | STAT1 act | NF-kB expr up
O=Cc1ccc(OC(=O)c2cccnc2)cc1 | . | . | . | . | . | .
Brc1cccc(-c2nnc(-c3ccccc3)o2)c1 | . | . | . | . | 132 | .
CCCCOC(=O)c1ccc(NC(=O)C(=O)NCc2ccco2)cc1 | . | . | . | . | . | .
CN(C)c1ccc(CNc2nc(-c3ccccc3)nn2S(C)(=O)=O)cc1 | . | . | . | . | . | .
COc1ccc(N2CCN(C(=O)Cc3ccc(S(=O)(=O)N4CCOCC4)s3)CC2)cc1 | . | . | . | . | . | .
COc1ccccc1OCC(=O)Nc1ccc(-c2nnc(-c3ccco3)o2)cc1 | . | . | . | . | . | .
COc1ccc(NC(=O)/C=C/c2ccccc2)c([N+](=O)[O-])c1 | . | . | . | . | 147 | .
CC1=NN(c2ccccc2)C(=O)C1(C)[N+](=O)[O-] (stereo not drawn) | . | . | . | . | . | .
COc1ccc(CNC(=O)c2ccc3nccnc3c2)cc1 | . | . | . | . | . | .
c1ccc(-c2nnc(-c3ccccc3)o2)cc1 | . | . | 163 | . | 139 | 4.6
CC1(C)CC(c2nc(-c3ccc(Br)cc3)cs2)CCS1 (stereo not drawn) | . | . | . | . | . | .
Cc1cc(C(=O)CSc2ccc3c(c2)OCCO3)c(C)n1C1CC1 | . | . | . | . | 133.4 | .
Cc1ccnc2ccc(-c3nc4ccccc4o3)cc12 | 153 | . | . | . | 136 | .
COc1cccc2cc(C(=O)c3ccccc3)oc12 | . | . | . | . | 137 | .
C=CCn1nc([N+](=O)[O-])nc1Sc1cccc2cccnc12 | . | . | . | . | . | 3.5
O=C(COc1ccccc1-c1ccccc1)N/N=C/c1cccc2ccccc12 | . | . | . | . | . | 4.1
CCCCOC(=O)Nc1nnc(C(C)C)s1 | . | . | . | . | 129.7 | .
Cc1ccc2nc(SCC(=O)N3CCCC3)[nH]c2c1 | . | . | . | . | 143.9 | .
COC(=O)c1cc2c(=O)n3ccccc3nc2n(C(C)C)c1=N | 136.0 | . | . | . | . | /
O=C(Nc1ccccc1)c1cnc2n(c1=O)CCS2 | . | . | . | . | . | .
O=C(NCC1OCCc2ccccc21)c1ccc(NC(=O)c2ccc(Cl)cc2)cc1 (stereo not drawn) | . | . | . | . | . | .
COC(=O)CSc1cc(C)nc2ccc(OC)cc12 | . | . | . | . | . | .
CCOc1ccc(NC(=O)c2cc(F)c(F)cc2Cl)cc1OCC | . | . | . | . | . | .
O=C(CSc1ncnc2ccccc12)c1ccc2c(c1)OCCO2 | . | . | . | . | . | .
COc1cccc(-c2nn(-c3ccccc3)cc2CO)c1 | . | . | . | . | 144 | .
SMILES | STAT3 act | STAT1 blocker | APP 5'UTR act | STAT3 inh | STAT1 act | NF-kB expr up
CSCC[C@H](NC(=O)OC(C)(C)C)c1nnc(SCc2ccc(F)cc2)o1 | . | . | . | . | . | .
O=C(Nc1ccc2c(c1)OCCO2)c1ccc(CN2CCOCC2)cc1 | . | . | . | . | . | .
CC(NC(=O)C(=O)N/N=C\c1cccc([N+](=O)[O-])c1)c1ccccc1 (stereo not drawn) | . | . | . | . | . | .
CC(C)CNC(=O)Cn1c(=O)c2c(ncn2CC(C)C)n(Cc2ccccc2)c1=O | . | . | . | . | . | .
O=[N+]([O-])c1cccc(-c2ccc(SCc3ccccn3)nn2)c1 | . | . | . | . | 135 | .
CCn1c(O)c(C2=c3ccccc3=NC2=O)c2cc(Br)ccc21 | 134 | . | . | . | . | .
O=C(NCc1ccco1)c1ccc([N+](=O)[O-])o1 | . | . | . | . | . | 5.63
O=[N+]([O-])c1ccc(C2Oc3ccccc3C3CC(c4ccccc4)=NN32)s1 (stereo not drawn) | 133 | . | . | . | . | 8.8
COc1cc(-c2csc(N3CCOCC3)n2)cc(OC)c1OC | . | . | . | . | . | .
CN(CC(=O)Nc1ccc(F)cc1)C(=O)COc1ccc(C(=O)c2ccccc2)cc1 | . | . | . | . | . | .
Cc1scc(C(=O)N/N=C/c2ccsc2)c1C | . | . | . | . | 140 | 4.6
CC(=O)Nc1ccc(N2C(C(C)=O)=NN(c3ccc(Cl)cc3)C2c2sccc2C)cc1 (stereo not drawn) | . | . | . | . | . | .
